Results from ChEMBL document CHEMBL4765269, “Design, synthesis and evaluation of phenylthiazole and phenylthiophene pyrimidindiamine derivatives targeting the bacterial membrane” (Eur J Med Chem, 2020).
≈ marks a conversion by molar mass, not a printed value. Calls of active or inactive are those of the source. No cut-off for these calls is given here. Where a SMILES comes first, the peptide text is derived from it. Bridges are numbered along the chain shown (N, C = ends). [ ]: non-standard residue; d: D form. The star is where a group is joined. X1 = CC[C@H](C)CCCCC(=O)*; Dab = NCC[C@H](N)C(=O)O

Experiments:
Escherichia coli [1] = test: Antibacterial activity against Escherichia coli ATCC 25922 assessed as inhibition of growth measured after 24 hrs by CLSI based broth microdilution method; assay type: functional
Staphylococcus aureus [2] = test: Antibacterial activity against Staphylococcus aureus ATCC 29213 assessed as inhibition of growth measured after 24 hrs by CLSI based broth microdilution method; assay type: functional
Staphylococcus aureus [3] = test: Antibacterial activity against Staphylococcus aureus ATCC 29213 assessed as bacterial growth inhibition at 0.5 times of MIC concentration measured at logarithmic phase 6 th hr of bacterial cycle; assay type: functional, organism-based; conditions: time 24.0 hrs
Outline: (§1)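 Bacteria grown in Mueller Hinton broth with compound at several MIC multiples, shaken at 220 rpm and 37 °C for 24 h. Growth was recorded every 2 h over the 24 h. The solvent control was 1% DMSO under the same conditions.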

Staphylococcus aureus [4] = test: Antibacterial activity against Staphylococcus aureus ATCC 29213 assessed as bacterial growth inhibition at 1 to 2 times of MIC concentration measured at logarithmic phase 6 th hr of bacterial cycle; assay type: functional; conditions: time 6 hrs; outline: as §1
Escherichia coli [5] = test: Antibacterial activity against Escherichia coli ATCC 25922 assessed as bacterial growth inhibition at 0.5 times of MIC concentration measured at logarithmic phase 6 th hr of bacterial cycle; assay type: functional, organism-based; conditions: time 24.0 hrs; outline: as §1
Escherichia coli [6] = test: Antibacterial activity against Escherichia coli ATCC 25922 assessed as bacterial growth inhibition at 1 to 2 times of MIC concentration measured at logarithmic phase 6 th hr of bacterial cycle; assay type: functional; conditions: time 6 hrs; outline: as §1
Cell membrane [7] = test: Induction of membrane disruption in Escherichia coli ATCC 25922 at 1 to 4 x MIC measured within 20 min by Ethidium bromide based fluorescence assay; assay type: functional, subcellular
Outline: (§2)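 Log-phase cells washed and resuspended in PBS at about 10^8 CFU/mL. Ethidium bromide ([…], stated as final) and compound at various concentrations were added. Fluorescence (ex 540, em 590 nm) was read every 20 min for 80 min against a solvent control.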

Staphylococcus aureus [8] = test: Induction of morphological changes in Staphylococcus aureus ATCC 29213 assessed as deformed, pitted and shriveled surface at MIC incubated for 12 hrs by scanning electron microscopy; assay type: functional, organism-based
Outline: (§3)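 Cells treated with 1× MIC compound or PBS, then washed three times in PBS. Pellets were fixed in 2.5% glutaraldehyde for 2 h, dehydrated through an ethanol series, critical-point dried and gold-coated. Imaging was by SEM at 3 kV.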

Escherichia coli [9] = test: Induction of morphological changes in Escherichia coli ATCC 25922 assessed as deformed, pitted and shriveled surface at MIC incubated for 12 hrs by scanning electron microscopy; assay type: functional, organism-based; outline: as §3
[10] = Toxicity in rabbit red blood cells assessed as hemolysis at 3 to 22.5 ug/ml incubated for 1 hr relative to control; assay type: cell-based, Oryctolagus cuniculus, Erythrocyte; conditions: at 3 to 22.5 µg/mL, dose 3-22.5 µg/ml, read-out: Activity
Outline: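 Washed rabbit erythrocytes at 2% in PBS were mixed with compound at final 3 to 22.5 µg/mL for 1 h at room temperature. After centrifugation at 1500 rpm for 10 min, supernatant absorbance was read at 450 nm. Hemolysis % = (A − A_PBS)/(A_Triton − A_PBS) × 100, with 0.5% Triton X-100 as the positive control. Run in triplicate.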

Cell membrane [11] = test: Induction of cell membrane damage in Staphylococcus aureus ATCC 29213 assessed as fluorescence emission at MIC after 1 hr by propidium iodide staining based transmission electron microscopy (Rvb= 1.53%); assay type: functional, subcellular; conditions: in the assay text read “flow cytometry” for “transmission electron microscopy”
Outline: (§4)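 Log-phase bacteria diluted in PBS to about 10^9 CFU/mL and exposed to 1× MIC compound at 37 °C for 1 h. Cells were washed and stained with 60 µM propidium iodide in the dark for 15 min, then read at once by flow cytometry. The percentage of PI-stained cells was reported against an untreated control.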

Cell membrane [12] = test: Induction of membrane depolarization in Escherichia coli ATCC 25922 assessed as increased the fluorescence intensity at 1 to 2 times of MIC incubated for 80 min by [DiSC3(5)] probe based fluorescence assay; assay type: functional, subcellular
Outline: (§5)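 Log-phase cells at 10^7 CFU/mL in PBS with 0.4 µM DiSC3(5) and 0.1 M KCl, kept in the dark. […] Fluorescence (ex 622, em 670 nm) was recorded continuously for 80 min.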

Cell membrane [13] = test: Induction of cell membrane damage in Escherichia coli ATCC 25922 assessed as fluorescence emission at MIC after 1 hr by propidium iodide staining based transmission electron microscopy (reference value: 4.34%); assay type: functional, subcellular; conditions: in the assay text read “flow cytometry” for “transmission electron microscopy”; outline: as §4
Staphylococcus aureus [14] = test: Induction of morphological changes in Staphylococcus aureus ATCC 29213 assessed as damaged cells at MIC incubated for 12 hrs by Transmission electron microscopy; assay type: functional, organism-based
Outline: (§6)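 Cells treated with 1× MIC compound or PBS, then washed three times in PBS. Pellets were fixed in 2.5% glutaraldehyde and then 1% osmium tetroxide, 2 h each, and examined by TEM.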

Staphylococcus aureus [15] = test: Antibacterial activity against Staphylococcus aureus ATCC 29213 infected in mouse C57BL/6 bacterimia model assessed as reduction in number of viable pathogens in peritoneal cavity at 24 mg/kg, ip treated 1 hr after infection measured after 24 hrs; assay type: functional, organism-based
Outline: (§7)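 Male C57BL/6 mice (20 ± 2 g, 7 per group) got an ip injection of 200 µL mid-log S. aureus in sterile saline (about 10^9 CFU per 20 g). Compound was given ip 1 h later. Controls were 0.9% saline and polymyxin B 12 mg/kg. After 24 h, peritoneal lavage (2 mL PBS) was serially diluted 10-fold onto TSA and incubated 18-24 h at 37 °C. CFU were counted.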

Staphylococcus aureus [16] = test: Antibacterial activity against Staphylococcus aureus ATCC 29213 infected in mouse C57BL/6 bacterimia model assessed as reduction in number of viable pathogens in peritoneal cavity at 12 mg/kg, ip treated 1 hr after infection measured after 24 hrs; assay type: functional, organism-based; outline: as §7
Cell membrane [17] = test: Induction of membrane disruption in Staphylococcus aureus ATCC 29213 at 1 to 4 x MIC measured within 20 min by Ethidium bromide based fluorescence assay; assay type: functional, subcellular; outline: as §2
Escherichia coli [18] = test: Induction of morphological changes in Escherichia coli ATCC 25922 assessed as damaged cells at MIC incubated for 12 hrs by Transmission electron microscopy; assay type: functional, organism-based; outline: as §6
Cell membrane [19] = test: Induction of membrane depolarization in Staphylococcus aureus ATCC 29213 assessed as increased the fluorescence intensity at 1 to 2 times of MIC incubated for 80 min by [DiSC3(5)] probe based fluorescence assay; assay type: functional, subcellular; outline: as §5

SMILES | MIC (Escherichia coli [1]) [µg/mL] | MIC (Staphylococcus aureus [2]) [µg/mL] | further results
CCCCNc1nccc(NCc2ccc(-c3ccccc3)s2)n1 | > 32 | 4 (≈ 11.8 µM) | –
c1ccc(-c2ccc(CNc3ccnc(N4CCNCC4)n3)s2)cc1 | > 32 | > 32 | –
CC(C)CNc1nccc(NCc2csc(-c3ccccc3)n2)n1 | > 32 | > 32 | –
Clc1nccc(NCc2csc(-c3ccccc3)n2)n1 | > 32 | > 32 | –
c1ccc(-c2ccc(CNc3ccnc(N4CCCC4)n3)s2)cc1 | 8 (≈ 23.8 µM) | 8 (≈ 23.8 µM) | –
O=C(N[C@H](CO)[C@H](O)c1ccc([N+](=O)[O-])cc1)C(Cl)Cl [CHLORAMPHENICOL] | 8 (≈ 24.8 µM) | 8 (≈ 24.8 µM) | –
CC[C@H](C)CCCCC(=O)N[C@@H](CCN)C(=O)N[C@H](C(=O)N[C@@H](CCN)C(=O)N[C@H]1CCNC(=O)[C@H]([C@@H](C)O)NC(=O)[C@H](CCN)NC(=O)[C@H](CCN)NC(=O)[C@H](CC(C)C)NC(=O)[C@@H](Cc2ccccc2)NC(=O)[C@H](CCN)NC1=O)[C@@H](C)O (X1-[Dab]T[Dab][Dab][Dab][dF]L[Dab][Dab]T; lactam 4-C) | 32 (≈ 26.6 µM) | 512 (≈ 425 µM) | –
c1ccc(-c2ccc(CNc3ccnc(N4CCOCC4)n3)s2)cc1 | > 32 | > 32 | –
CN[C@H](CC(C)C)C(=O)N[C@H]1C(=O)N[C@@H](CC(N)=O)C(=O)N[C@H]2C(=O)N[C@H]3C(=O)N[C@H](C(=O)N[C@H](C(=O)O)c4cc(O)cc(O)c4-c4cc3ccc4O)[C@H](O)c3ccc(c(Cl)c3)Oc3cc2cc(c3O[C@@H]2O[C@H](CO)[C@@H](O)[C@H](O)[C@H]2O[C@H]2C[C@](C)(N)[C@H](O)[C@H](C)O2)Oc2ccc(cc2Cl)[C@H]1O [VANCOMYCIN] | 1 (≈ 0.69 µM) | – | –
CCCCN(CCCC)c1nccc(NCc2ccc(-c3ccccc3)s2)n1 | > 32 | > 32 | –
CC(C)CN(CC(C)C)c1nccc(NCc2ccc(-c3ccccc3)s2)n1 | > 32 | > 32 | –
CCCN(CCC)c1nccc(NCc2ccc(-c3ccccc3)s2)n1 | 8 (≈ 21.8 µM) | > 32 | –

Second part, led by results:

MIC (Escherichia coli [1]) [µg/mL] | MIC (Staphylococcus aureus [2]) [µg/mL] | SMILES | further results
4 (≈ 9.58 µM) | 8 (≈ 19.2 µM) | CC(C)CNc1nccc(NCc2ccc(-c3ccccc3Br)s2)n1 | –
4 (≈ 10.9 µM) | 4 (≈ 10.9 µM) | COc1ccc(-c2ccc(CNc3ccnc(NCC(C)C)n3)s2)cc1 | –
8 (≈ 21.5 µM) | 8 (≈ 21.5 µM) | CC(C)CNc1nccc(NCc2ccc(-c3ccc(Cl)cc3)s2)n1 | –
16 (≈ 51.5 µM) | > 32 | CCNc1nccc(NCc2ccc(-c3ccccc3)s2)n1 | –
> 32 | > 32 | CC(C)Nc1nccc(NCc2ccc(-c3ccccc3)s2)n1 | –
8 (≈ 23.6 µM) | 8 (≈ 23.6 µM) | CC(C)CNc1nccc(NCc2ccc(-c3ccccc3)s2)n1 | –
> 32 | 8 (≈ 22.4 µM) | CC(C)CNc1nccc(NCc2ccc(-c3ccc(F)cc3)s2)n1 | –
2 (≈ 5.07 µM) | 8 (≈ 20.3 µM) | CC(C)CNc1nccc(NCc2ccc(-c3ccc(C(C)(C)C)cc3)s2)n1 | –
2 (≈ 4.79 µM) | 4 (≈ 9.58 µM) | CC(C)CNc1nccc(NCc2ccc(-c3ccc(Br)cc3)s2)n1 | –
8 (≈ 18 µM) | 8 (≈ 18 µM) | CC(C)CNc1nccc(NCc2ccc(-c3ccc(OCc4ccccc4)cc3)s2)n1 | –
2 (≈ 4.79 µM) | 3 (≈ 7.19 µM) | CC(C)CNc1nccc(NCc2ccc(-c3cccc(Br)c3)s2)n1 | Activity (Staphylococcus aureus [3]): Active; inhibition (INH) (Staphylococcus aureus [4]): 100%; Activity (Escherichia coli [5]): Active; inhibition (INH) (Escherichia coli [6]): 100%; Activity (Cell membrane [7]): Active; Activity (Staphylococcus aureus [8]): Active; Activity (Escherichia coli [9]): Active; hemolysis at 1 h [10]: < 20%; Activity (Cell membrane [11]): 58.5%; Activity (Cell membrane [12]): Active; Activity (Cell membrane [13]): 77.2%; Activity (Staphylococcus aureus [14]): Active; Activity (Staphylococcus aureus [15]): Active; Activity (Staphylococcus aureus [16]): Active; Activity (Cell membrane [17]): Active; Activity (Escherichia coli [18]): Active; Activity (Cell membrane [19]): Active
8 (≈ 24.7 µM) | 16 (≈ 49.3 µM) | CCCNc1nccc(NCc2ccc(-c3ccccc3)s2)n1 | –
